The source of these data is ChEMBL document CHEMBL4184148 (Bioorg Med Chem Lett, 2017).

In experiment [1] the target is Casein kinase I isoform delta (Homo sapiens) (UniProt P48730). Description: Binding affinity to wild-type human full length CSNK1D (M1 to K409 residues) expressed in Escherichia coli BL21 at 1 uM by Kinomescan method relative to control. An outline of the steps: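 Run as one kinome-wide competition binding panel with each compound at a single fixed concentration. Results were plotted as a kinome-wide selectivity map.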

Experiment [2] has as its target 5'-AMP-activated protein kinase catalytic subunit alpha-1 (Homo sapiens) (UniProt Q13131). Description: Binding affinity to wild-type human partial length AMPK alpha1 (M1 to E306 residues) expressed in Escherichia coli BL21 at 1 uM by Kinomescan method relative to control. Summed up:
(§1)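 Kinome-wide competition binding panel run by an outside provider, with each compound tested at a single concentration. Activity is read against the kinase panel.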

Another experiment deals with HEK293. In words: Cytotoxicity against human HEK293 cells assessed as reduction in cell viability after 72 hrs by CellTiter-Glo assay. The class given is cell-based. As to conditions: HEK293, 72 h. Summed up:
(§2)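 Cells were treated across a dose-response range for 72 h, and viability was read by CellTiter-Glo luminescence. Measurements were made in triplicate and reported with standard error.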
Background: Cellular ATP, detected with luciferase, serves as a proxy for viable cell number.

Experiment [3] deals with Tyrosine-protein kinase Fer (Homo sapiens) (UniProt P16591). Description: Binding affinity to wild-type human partial length FER (S542 to T822 residues) expressed in Escherichia coli BL21 at 1 uM by Kinomescan method relative to control.
Experiment [4] addresses cAMP-dependent protein kinase catalytic subunit PRKX (Homo sapiens) (UniProt P51817). In words: Binding affinity to wild-type human partial length PRKX (M1 to F358 residues) expressed in Escherichia coli BL21 at 1 uM by Kinomescan method relative to control.
Experiment [5] deals with Bone morphogenetic protein receptor type-1A (Homo sapiens) (UniProt P36894). Description: Binding affinity to wild-type human partial length BMPR1A (Q214 to I532 residues) expressed in Escherichia coli BL21 at 1 uM by Kinomescan method relative to control.
Experiment [6] concerns ALK tyrosine kinase receptor (Homo sapiens), Q9UM73 [L1196M]. Description: Binding affinity to […] human partial length ALK L1196M mutant (I1088 to E1409 residues) expressed in HEK293 cells at 1 uM by Kinomescan method relative to control. The class given is cell-based.
Experiment [7] concerns the target Serine/threonine-protein kinase ULK1 (Homo sapiens) (UniProt O75385). Description: Binding affinity to wild-type human partial length ULK1 (M1 to T309 residues) expressed in HEK293 cells at 1 uM by Kinomescan method relative to control. The class given is cell-based.
The target in experiment [8] is Receptor-interacting serine/threonine-protein kinase 2 (Homo sapiens) (UniProt O43353). In words: Binding affinity to wild-type human partial length RIPK2 (M1 to K310 residues) expressed in Escherichia coli BL21 at 1 uM by Kinomescan method relative to control.
Experiment [9] addresses Protein kinase C delta type (Homo sapiens) (UniProt Q05655). Description: Binding affinity to wild-type human partial length PRKCD (Q328 to D676 residues) expressed in Escherichia coli BL21 at 1 uM by Kinomescan method relative to control.
Experiment [10] concerns the target Serine/threonine-protein kinase Nek9 (Homo sapiens) (UniProt Q8TD19). In words: Binding affinity to wild-type human partial length NEK9 (P32 to R328 residues) expressed in Escherichia coli BL21 at 1 uM by Kinomescan method relative to control.
The target in experiment [11] is Serine/threonine-protein kinase TNNI3K (Homo sapiens) (UniProt Q59H18). In words: Binding affinity to wild-type human full length TNNI3K (M1 to S835 residues) expressed in Escherichia coli BL21 at 1 uM by Kinomescan method relative to control. Summed up:
as §1

Experiment [12] deals with Serine/threonine-protein kinase D2 (Homo sapiens) (UniProt Q9BZL6). Description: Binding affinity to wild-type human partial length PRKD2 (A519 to E838 residues) expressed in Escherichia coli BL21 at 1 uM by Kinomescan method relative to control.
The subject of a further experiment is PC-3. In words: Cytotoxicity against human PC3 cells assessed as reduction in cell viability up to 33.3 uM after 72 hrs by CellTiter-Glo assay relative to control. The class given is functional.
For experiment [13], the system named is HCT-116. Description: Cytotoxicity against human HCT116 cells assessed as reduction in cell viability after 72 hrs by CellTiter-Glo assay. The class given is functional, cell-based. As to conditions: HCT-116, 72 h. An outline of the steps: as §2
For experiment [14], the system named is HCT-116. In words: Cytotoxicity against human HCT116 cells assessed as reduction in cell viability up to 33.3 uM after 72 hrs by CellTiter-Glo assay relative to control. The class given is functional.

Chain of Serine/threonine-protein kinase Nek9 (Homo sapiens) (Q8TD19 whole entry, the tested form may be a part): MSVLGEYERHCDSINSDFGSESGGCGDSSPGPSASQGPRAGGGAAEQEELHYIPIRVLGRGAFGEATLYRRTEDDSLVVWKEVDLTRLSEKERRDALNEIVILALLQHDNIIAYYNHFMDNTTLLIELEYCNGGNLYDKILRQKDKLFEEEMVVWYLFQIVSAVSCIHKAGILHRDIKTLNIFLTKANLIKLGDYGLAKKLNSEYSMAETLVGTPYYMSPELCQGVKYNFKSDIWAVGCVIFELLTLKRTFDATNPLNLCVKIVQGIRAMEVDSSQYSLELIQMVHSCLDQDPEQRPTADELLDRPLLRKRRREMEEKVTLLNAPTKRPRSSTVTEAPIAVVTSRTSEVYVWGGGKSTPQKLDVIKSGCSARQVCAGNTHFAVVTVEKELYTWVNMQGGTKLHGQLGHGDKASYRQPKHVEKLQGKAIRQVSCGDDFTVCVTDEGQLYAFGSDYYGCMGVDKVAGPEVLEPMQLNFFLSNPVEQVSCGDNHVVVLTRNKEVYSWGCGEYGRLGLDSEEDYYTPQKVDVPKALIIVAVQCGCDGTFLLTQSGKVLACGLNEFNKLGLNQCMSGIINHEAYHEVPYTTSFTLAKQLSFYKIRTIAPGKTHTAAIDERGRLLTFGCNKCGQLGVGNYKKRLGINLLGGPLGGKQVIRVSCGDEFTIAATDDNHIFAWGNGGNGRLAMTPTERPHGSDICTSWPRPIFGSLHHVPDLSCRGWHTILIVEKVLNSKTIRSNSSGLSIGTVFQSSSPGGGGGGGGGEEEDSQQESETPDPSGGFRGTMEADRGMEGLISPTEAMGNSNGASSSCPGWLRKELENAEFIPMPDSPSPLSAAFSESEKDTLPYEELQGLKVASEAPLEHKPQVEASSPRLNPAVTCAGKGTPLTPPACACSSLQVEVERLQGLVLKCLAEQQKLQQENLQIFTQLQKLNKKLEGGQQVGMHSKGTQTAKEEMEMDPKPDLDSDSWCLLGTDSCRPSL
Chain of Serine/threonine-protein kinase TNNI3K (Homo sapiens) (Q59H18 whole entry, the tested form may be a part): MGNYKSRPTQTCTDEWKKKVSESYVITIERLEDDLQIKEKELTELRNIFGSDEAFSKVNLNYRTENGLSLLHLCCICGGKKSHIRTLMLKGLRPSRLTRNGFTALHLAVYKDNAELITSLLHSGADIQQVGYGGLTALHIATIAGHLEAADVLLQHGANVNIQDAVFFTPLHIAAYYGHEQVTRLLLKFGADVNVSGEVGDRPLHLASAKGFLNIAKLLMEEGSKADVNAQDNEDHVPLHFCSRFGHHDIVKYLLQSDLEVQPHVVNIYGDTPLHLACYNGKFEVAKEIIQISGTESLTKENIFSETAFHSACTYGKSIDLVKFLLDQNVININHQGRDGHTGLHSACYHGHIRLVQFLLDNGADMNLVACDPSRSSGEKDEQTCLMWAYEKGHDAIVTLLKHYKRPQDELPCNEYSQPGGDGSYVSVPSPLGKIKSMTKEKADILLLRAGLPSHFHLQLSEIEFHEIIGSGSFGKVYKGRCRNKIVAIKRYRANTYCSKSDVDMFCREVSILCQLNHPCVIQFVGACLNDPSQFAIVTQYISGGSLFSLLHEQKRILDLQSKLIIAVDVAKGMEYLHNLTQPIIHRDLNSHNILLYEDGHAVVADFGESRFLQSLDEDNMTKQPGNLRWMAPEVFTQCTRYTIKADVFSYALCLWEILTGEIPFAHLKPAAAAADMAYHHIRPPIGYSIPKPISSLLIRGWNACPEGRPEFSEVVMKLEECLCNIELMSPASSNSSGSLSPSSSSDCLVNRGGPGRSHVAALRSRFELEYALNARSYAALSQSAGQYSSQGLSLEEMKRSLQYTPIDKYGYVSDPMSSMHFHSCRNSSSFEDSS
Chain of Casein kinase I isoform delta (Homo sapiens) (P48730 whole entry, looked up, the tested form may be a part, canonical isoform): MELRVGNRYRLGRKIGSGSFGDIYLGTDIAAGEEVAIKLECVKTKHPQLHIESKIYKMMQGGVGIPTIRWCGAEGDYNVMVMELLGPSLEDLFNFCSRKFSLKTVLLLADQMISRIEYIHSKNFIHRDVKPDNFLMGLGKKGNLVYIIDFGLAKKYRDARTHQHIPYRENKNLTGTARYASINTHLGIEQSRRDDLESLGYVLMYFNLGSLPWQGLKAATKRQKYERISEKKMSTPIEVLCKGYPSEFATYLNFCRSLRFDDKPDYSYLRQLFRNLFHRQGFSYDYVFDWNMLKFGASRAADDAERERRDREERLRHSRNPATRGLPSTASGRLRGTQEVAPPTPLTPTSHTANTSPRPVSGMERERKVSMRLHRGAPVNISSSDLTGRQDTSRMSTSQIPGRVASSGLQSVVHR
Chain of Protein kinase C delta type (Homo sapiens) (Q05655 whole entry, looked up, the tested form may be a part): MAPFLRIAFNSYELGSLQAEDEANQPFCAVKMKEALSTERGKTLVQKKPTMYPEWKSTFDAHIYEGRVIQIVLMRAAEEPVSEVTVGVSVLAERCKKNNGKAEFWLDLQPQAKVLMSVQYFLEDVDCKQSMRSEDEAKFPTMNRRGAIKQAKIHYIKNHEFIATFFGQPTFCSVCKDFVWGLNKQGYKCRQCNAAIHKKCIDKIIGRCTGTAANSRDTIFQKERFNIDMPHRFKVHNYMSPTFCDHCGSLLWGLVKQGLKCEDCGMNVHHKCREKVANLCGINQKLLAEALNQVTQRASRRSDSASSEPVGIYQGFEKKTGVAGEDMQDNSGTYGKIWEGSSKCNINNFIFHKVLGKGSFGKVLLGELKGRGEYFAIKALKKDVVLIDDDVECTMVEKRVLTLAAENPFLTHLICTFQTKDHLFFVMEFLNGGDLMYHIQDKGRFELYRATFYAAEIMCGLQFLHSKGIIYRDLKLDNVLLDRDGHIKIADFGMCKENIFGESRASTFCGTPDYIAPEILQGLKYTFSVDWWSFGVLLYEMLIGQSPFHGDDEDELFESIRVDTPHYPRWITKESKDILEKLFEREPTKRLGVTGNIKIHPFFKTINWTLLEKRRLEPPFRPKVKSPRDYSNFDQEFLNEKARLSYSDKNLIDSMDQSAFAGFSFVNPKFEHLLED
Chain of Serine/threonine-protein kinase ULK1 (Homo sapiens) (O75385 whole entry, the tested form may be a part): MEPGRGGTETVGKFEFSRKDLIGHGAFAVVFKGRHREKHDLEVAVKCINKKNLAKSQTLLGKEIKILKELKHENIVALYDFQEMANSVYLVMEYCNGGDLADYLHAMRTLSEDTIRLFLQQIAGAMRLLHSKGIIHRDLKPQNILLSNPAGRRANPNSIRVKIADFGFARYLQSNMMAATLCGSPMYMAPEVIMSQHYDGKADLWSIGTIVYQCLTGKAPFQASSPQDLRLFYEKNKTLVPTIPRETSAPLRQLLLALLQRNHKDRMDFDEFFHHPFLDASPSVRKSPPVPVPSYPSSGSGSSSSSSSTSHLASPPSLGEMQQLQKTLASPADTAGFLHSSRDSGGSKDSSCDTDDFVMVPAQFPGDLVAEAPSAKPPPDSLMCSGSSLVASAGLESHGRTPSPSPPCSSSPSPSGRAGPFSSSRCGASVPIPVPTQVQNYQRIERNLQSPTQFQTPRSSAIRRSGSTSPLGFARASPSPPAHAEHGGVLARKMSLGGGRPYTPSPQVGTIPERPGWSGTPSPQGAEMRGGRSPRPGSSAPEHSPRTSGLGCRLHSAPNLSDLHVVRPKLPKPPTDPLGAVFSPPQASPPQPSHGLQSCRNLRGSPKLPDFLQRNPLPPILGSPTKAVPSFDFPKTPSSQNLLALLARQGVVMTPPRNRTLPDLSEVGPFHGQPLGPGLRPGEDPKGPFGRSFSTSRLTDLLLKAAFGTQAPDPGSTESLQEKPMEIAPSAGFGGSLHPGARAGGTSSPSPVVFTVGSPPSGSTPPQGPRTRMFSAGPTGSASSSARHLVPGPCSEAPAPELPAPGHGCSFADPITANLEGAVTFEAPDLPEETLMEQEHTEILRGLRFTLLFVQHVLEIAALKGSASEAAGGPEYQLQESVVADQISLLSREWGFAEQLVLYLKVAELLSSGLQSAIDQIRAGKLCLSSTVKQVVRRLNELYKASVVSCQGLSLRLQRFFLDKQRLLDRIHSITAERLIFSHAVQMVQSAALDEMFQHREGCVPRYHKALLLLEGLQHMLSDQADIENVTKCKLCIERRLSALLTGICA
Chain of Bone morphogenetic protein receptor type-1A (Homo sapiens) (P36894 whole entry, the tested form may be a part): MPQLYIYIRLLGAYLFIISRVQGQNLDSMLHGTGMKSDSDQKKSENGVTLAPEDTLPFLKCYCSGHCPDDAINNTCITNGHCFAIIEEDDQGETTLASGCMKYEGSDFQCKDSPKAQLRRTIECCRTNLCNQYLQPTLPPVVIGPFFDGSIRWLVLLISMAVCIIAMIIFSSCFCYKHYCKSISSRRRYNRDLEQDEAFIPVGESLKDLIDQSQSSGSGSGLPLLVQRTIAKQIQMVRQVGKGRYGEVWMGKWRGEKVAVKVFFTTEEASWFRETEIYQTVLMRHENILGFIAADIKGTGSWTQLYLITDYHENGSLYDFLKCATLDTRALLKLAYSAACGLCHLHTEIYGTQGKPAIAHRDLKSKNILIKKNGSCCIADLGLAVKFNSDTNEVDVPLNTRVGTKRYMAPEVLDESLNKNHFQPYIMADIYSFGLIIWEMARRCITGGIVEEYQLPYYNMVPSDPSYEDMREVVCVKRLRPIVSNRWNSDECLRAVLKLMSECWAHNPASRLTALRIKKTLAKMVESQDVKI
Chain of Receptor-interacting serine/threonine-protein kinase 2 (Homo sapiens) (O43353 whole entry, the tested form may be a part): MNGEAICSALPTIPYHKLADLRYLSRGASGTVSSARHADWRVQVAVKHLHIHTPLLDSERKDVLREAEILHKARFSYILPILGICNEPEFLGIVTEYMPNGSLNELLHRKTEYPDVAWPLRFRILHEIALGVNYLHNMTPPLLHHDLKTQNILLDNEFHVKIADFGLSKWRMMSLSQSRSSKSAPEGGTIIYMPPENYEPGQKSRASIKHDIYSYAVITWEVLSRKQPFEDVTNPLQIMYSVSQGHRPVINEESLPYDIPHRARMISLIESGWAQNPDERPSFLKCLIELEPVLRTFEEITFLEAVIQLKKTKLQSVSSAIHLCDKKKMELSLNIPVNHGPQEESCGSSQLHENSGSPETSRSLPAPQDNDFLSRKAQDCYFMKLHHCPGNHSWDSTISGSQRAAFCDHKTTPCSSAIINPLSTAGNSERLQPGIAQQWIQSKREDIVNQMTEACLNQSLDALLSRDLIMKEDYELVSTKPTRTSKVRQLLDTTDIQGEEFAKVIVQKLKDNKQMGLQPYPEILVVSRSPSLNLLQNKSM

Turning to `CCC(=O)Nc1ccc(C(=O)Nc2ccc(Nc3ncc4c(n3)N(C)c3ccc(C)cc3C(=O)N4C)cc2)cc1`, the Activity in experiment [1] came to 95%; in [2], 64%; in experiment [3], 85%; in experiment [4] it was 80%; in experiment [5] it was 100%; in [6], 96%. The Activity was found to be 91% in experiment [7]; 98% in experiment [8]; 84% in experiment [9]; 100% in experiment [10]; 100% in experiment [11]; 98% in [12]. Besides, the IC50 (usually the point on the concentration scale where inhibition reaches its midpoint) in the experiment with HEK293 is 100 nM.
For `C=CC(=O)Nc1ccc(C(=O)Nc2ccc(Nc3ncc4c(n3)N(C)c3ccc(C)cc3C(=O)N4C)cc2)cc1`, the Activity was found to be 50% with PC-3; 86% in [1]; 70% in experiment [2]; 78% in [3]; 100% in [4]; 82% in experiment [5]. The Activity in experiment [6] worked out at 94%; in [7], 79%; in experiment [8], 89%; in [9], 97%; with HCT-116 [14], 50%; in experiment [10], 97%. Also, the Activity was determined as 77% in experiment [11] and 98% in experiment [12]. Besides, the IC50 in the experiment with HCT-116 [13] is 845 nM.
